The test system of series [1] is Sprague-Dawley rats. In words: Conditioned taste aversion test. Type of series: in vivo, rat.
Series [2] concerns Sprague-Dawley rats. The series is described as follows: MCH-induced food intake in satiated rats. The settings on record: 2 nmole i.c.v. The series is classed as in vivo, rat. Put shortly: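 Cannulated male Sprague-Dawley rats were kept in wire-bottom cages >3 weeks and screened by drinking >5 ml/1 h after 50 ng angiotensin II. Satiated rats got 10 μl i.c.v. over 2 min at 7–8 a.m.: aCSF, MCH 2 nmole, or MCH plus test compound (1 or 5 nmole). Vehicles were DMSO-matched (up to 5% v/v). Food came 10 min later; cumulative intake over 4 h; ANOVA/Bonferroni.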

Series [3] has as its target T1, rat MCH1 receptor (Rattus norvegicus, UniProt P97639). In words: MCH-induced Ca2+ mobilization. The series is classed as cell-based. In general terms: A change in cytosolic calcium serves as a functional read-out for many receptors and channels.
Series [4] addresses T1, rat MCH1 receptor. Type of series: binding.
The next series addresses MCH2R (Homo sapiens, UniProt Q969V1). In words: Selectivity FLIPR activity assay. The series is classed as cell-based. Put shortly: (§1)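 Calcium FLIPR format: receptor-expressing cells were loaded 1 h at 37°C with fluo-4 in Hanks' balanced salt solution plus 20 mM HEPES (pH 7.4). Receptor activation was then measured as intracellular Ca2+ fluorescence in the presence of increasing test compound concentrations. The top concentration reported was 10 uM.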

A further series deals with NPY2R (Homo sapiens, UniProt P49146). The series is described as follows: Selectivity FLIPR activity assay. The series is classed as cell-based. Summed up:
as §1

The target of a further series is GPR10 (Homo sapiens, UniProt P49683). In words: Selectivity FLIPR activity assay. Type of series: cell-based. Summed up:
as §1

A further series has as its target Opiate κ (KOR) (Homo sapiens, UniProt P41145). In words: Selectivity FLIPR activity assay. The series is classed as cell-based. Summed up: as §1
The next series has as its target Orexin 1R (Homo sapiens, UniProt O43613). In words: Selectivity FLIPR activity assay. Type of series: cell-based. Put shortly:
as §1

For another series, the target named is hERG channel (Homo sapiens, UniProt Q12809). In words: in vitro hERG electrophysiology assay. Type of series: cell-based. A general note: Block of hERG is tested as a sign of cardiac risk.
Chain of hERG channel (Q12809 whole entry): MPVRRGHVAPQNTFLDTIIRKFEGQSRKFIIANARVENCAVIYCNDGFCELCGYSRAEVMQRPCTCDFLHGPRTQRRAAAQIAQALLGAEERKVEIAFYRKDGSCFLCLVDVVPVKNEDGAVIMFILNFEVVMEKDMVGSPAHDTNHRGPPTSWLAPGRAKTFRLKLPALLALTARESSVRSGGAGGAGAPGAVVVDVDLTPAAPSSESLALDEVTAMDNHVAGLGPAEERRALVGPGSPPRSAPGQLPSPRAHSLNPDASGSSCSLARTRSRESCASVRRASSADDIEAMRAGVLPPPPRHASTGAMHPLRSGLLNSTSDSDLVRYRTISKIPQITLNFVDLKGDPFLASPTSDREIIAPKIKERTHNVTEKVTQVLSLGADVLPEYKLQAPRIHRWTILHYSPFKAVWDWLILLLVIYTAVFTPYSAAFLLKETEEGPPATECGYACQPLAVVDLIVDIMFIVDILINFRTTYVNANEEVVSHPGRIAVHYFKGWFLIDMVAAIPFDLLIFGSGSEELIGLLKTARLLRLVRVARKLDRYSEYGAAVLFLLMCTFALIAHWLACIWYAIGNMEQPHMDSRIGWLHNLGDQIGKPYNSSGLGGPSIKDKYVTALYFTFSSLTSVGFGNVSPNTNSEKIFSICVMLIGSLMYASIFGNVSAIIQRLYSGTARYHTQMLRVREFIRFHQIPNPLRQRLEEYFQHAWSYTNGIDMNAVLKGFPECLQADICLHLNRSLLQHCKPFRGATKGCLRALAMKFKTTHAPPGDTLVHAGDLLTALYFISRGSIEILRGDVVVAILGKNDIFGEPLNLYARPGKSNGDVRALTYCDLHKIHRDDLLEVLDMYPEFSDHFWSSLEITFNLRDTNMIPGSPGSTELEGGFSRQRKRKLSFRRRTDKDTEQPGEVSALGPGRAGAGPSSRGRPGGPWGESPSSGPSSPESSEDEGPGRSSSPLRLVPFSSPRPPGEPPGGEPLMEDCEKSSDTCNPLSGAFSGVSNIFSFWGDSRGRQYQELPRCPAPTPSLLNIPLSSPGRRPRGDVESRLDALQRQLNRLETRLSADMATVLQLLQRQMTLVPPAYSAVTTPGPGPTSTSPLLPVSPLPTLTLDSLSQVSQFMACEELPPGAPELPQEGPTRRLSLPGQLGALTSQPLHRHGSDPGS
The next series has as its target Adenosine A1 (Homo sapiens, UniProt P30542). The series is described as follows: Radioligand displacement. The series is classed as binding.
A further series has as its target Adenosine A2A (Homo sapiens, UniProt P29274). In words: Radioligand displacement. The series is classed as binding. For orientation: Loss of bound radioactivity is the signal in a displacement assay; it reports binding, not function.
The next series has as its target Adrenergic β1/β2. The series is described as follows: Radioligand displacement. Conditions: read-out: BINDING Adrenergic β1/β2; displacement of specific radioactive ligand.
A further series has as its target Dopamine D2s (Homo sapiens, UniProt P14416). The series is described as follows: Radioligand displacement. Type of series: binding.
Another series deals with Dopamine D1 (Homo sapiens, UniProt P21728). In words: Radioligand displacement. Type of series: binding.
Chain of Dopamine D1 (P21728 whole entry): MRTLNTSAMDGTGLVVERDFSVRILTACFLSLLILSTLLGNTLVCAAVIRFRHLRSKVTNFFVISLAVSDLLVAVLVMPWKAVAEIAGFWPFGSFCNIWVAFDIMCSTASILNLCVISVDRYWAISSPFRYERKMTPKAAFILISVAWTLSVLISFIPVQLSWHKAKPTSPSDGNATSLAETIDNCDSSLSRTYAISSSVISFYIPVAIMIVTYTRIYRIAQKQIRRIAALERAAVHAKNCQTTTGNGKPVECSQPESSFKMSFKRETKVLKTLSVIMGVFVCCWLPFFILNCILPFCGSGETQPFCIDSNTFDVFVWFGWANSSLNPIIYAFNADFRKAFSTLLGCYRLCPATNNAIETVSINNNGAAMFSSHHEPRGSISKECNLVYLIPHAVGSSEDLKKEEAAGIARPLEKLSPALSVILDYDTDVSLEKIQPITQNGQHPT
A further series concerns the target GPR103 (Homo sapiens, UniProt Q96P65). The series is described as follows: Radioligand displacement. Type of series: binding.
The next series deals with Histamine H1 (Homo sapiens, UniProt P35367). In words: Radioligand displacement. Type of series: binding.
In the next series the target is Muscarinic M2 (Homo sapiens, UniProt P08172). In words: Radioligand displacement. Type of series: binding.
Chain of Muscarinic M2 (P08172 whole entry): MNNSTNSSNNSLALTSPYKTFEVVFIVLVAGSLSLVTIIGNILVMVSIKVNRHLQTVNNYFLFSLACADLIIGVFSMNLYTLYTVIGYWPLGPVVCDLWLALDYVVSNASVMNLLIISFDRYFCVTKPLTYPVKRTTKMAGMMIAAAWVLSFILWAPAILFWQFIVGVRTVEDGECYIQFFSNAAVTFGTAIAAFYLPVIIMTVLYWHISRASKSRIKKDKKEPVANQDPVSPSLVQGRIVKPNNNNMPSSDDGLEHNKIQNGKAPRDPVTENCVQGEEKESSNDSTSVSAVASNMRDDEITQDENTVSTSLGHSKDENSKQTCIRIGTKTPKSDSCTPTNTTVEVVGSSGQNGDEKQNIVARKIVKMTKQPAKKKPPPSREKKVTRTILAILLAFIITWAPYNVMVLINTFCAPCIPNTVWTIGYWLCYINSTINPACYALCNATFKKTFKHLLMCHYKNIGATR
The target in the next series is Muscarinic M3 (Homo sapiens, UniProt P20309). The series is described as follows: Radioligand displacement. Type of series: binding.
Another series has as its target Prostanoid EP4 (Homo sapiens, UniProt P35408). In words: Radioligand displacement. Type of series: binding.
For a further series, the target named is Opiate μ (OP3, MOP) (Homo sapiens, UniProt P35372). The series is described as follows: Radioligand displacement. The series is classed as binding.
Another series addresses Phorobol Ester. The series is described as follows: Radioligand displacement. The settings on record: read-out: BINDING Phorobol Ester; displacement of specific radioactive ligand.
For another series, the target named is Rolipram. In words: Radioligand displacement. The settings on record: read-out: BINDING Rolipram; displacement of specific radioactive ligand.
The target of series [5] is Nicotinic Acetylcholine α1, Bungarotoxin (Homo sapiens, UniProt P02708+P07510+Q07001). In words: biochemical. Type of series: binding.
For series [6], the target named is Transporter, Norepinephrine (NET) (Homo sapiens, UniProt P23975). The series is described as follows: Radioligand displacement. The series is classed as binding.
Series [7] is described as follows: Pharmacokinetics in rats after intravenous administration. Type of series: in vivo. The settings on record: rat, plasma, 5 mg/kg.
Series [8] concerns Sprague-Dawley rats. In words: Spontaneous locomotor activity. The series is classed as in vivo, rat. Summed up: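 Cannulated male Sprague-Dawley rats were acclimatized 60 min to a novel home cage, removed, given vehicle or 5 nmole test compound i.c.v., and returned at once. An infrared beam monitor (4 × 8 frame) recorded 60 min. Beam breaks changing location counted as ambulatory; all others as non-ambulatory fine movement. n=10.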

Molecules are shown by their SMILES. Entries after “also recorded” stand apart in the source; their conditions may differ. Some results are limits rather than exact numbers.

T1 sequence (P97639 whole entry): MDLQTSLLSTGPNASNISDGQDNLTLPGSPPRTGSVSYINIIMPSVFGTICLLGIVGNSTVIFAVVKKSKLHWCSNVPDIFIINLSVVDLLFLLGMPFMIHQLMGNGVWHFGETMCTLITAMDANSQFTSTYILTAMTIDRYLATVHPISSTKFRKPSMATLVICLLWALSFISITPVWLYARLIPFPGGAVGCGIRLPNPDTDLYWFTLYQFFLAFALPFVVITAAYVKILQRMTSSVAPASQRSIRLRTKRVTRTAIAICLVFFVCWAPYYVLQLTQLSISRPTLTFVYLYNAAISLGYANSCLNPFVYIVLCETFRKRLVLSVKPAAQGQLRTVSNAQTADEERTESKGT
Chain of Opiate κ (KOR) (P41145 whole entry): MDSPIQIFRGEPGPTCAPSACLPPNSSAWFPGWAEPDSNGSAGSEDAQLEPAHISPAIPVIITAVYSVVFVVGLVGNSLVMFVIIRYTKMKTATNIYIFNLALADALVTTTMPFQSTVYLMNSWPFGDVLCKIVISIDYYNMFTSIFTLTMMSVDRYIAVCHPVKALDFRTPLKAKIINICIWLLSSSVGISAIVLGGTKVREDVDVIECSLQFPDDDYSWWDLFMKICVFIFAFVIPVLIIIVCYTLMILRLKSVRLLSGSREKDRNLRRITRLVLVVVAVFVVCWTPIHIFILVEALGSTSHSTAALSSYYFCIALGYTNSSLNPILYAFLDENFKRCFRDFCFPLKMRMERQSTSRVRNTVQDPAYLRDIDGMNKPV
Chain of Dopamine D2s (P14416 1-414 isoform P14416-2): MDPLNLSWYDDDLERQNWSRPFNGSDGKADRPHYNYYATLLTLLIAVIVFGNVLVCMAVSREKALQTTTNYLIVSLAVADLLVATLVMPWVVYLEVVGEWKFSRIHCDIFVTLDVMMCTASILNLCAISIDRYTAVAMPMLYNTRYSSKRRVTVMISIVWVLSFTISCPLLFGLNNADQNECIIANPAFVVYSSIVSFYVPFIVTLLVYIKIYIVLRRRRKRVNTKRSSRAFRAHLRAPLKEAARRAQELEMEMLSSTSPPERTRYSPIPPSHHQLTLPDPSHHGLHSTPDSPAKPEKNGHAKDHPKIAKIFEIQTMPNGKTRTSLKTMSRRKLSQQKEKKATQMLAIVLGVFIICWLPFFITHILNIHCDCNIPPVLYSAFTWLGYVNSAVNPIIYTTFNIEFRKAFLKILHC
Chain of NPY2R (P49146 whole entry, species assumed): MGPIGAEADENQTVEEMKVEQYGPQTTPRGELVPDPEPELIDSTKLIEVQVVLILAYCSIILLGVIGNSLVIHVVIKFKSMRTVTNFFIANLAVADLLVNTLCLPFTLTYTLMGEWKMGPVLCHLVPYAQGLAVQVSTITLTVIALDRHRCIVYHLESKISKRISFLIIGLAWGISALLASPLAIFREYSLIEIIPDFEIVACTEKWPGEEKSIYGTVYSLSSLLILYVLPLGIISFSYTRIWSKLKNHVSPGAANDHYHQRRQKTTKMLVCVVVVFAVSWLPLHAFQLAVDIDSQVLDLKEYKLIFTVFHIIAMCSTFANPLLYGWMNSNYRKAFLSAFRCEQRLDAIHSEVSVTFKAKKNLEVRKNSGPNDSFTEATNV
Chain of GPR10 (P49683 whole entry, species assumed): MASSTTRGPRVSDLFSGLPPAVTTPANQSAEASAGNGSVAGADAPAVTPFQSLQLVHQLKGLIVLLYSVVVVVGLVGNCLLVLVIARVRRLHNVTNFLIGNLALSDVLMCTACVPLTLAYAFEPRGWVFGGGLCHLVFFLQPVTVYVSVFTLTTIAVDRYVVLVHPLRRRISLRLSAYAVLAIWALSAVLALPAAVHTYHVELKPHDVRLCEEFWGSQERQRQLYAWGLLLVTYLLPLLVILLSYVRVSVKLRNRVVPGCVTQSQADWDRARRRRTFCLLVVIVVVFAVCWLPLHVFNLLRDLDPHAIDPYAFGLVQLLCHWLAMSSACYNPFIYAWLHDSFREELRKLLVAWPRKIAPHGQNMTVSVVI
Chain of Adenosine A2A (P29274 whole entry): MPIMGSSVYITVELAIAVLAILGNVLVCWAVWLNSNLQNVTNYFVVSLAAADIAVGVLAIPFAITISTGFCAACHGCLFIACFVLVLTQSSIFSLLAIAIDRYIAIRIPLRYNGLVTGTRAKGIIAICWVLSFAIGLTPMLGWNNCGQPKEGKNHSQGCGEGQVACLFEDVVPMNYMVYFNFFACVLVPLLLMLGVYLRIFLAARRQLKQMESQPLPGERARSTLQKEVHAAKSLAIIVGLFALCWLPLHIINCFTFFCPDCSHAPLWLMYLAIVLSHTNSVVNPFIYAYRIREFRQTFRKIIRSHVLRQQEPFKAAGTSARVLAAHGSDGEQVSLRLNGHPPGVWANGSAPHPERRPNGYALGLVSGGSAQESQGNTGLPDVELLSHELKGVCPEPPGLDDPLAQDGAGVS
Chain of GPR103 (Q96P65 whole entry, species assumed): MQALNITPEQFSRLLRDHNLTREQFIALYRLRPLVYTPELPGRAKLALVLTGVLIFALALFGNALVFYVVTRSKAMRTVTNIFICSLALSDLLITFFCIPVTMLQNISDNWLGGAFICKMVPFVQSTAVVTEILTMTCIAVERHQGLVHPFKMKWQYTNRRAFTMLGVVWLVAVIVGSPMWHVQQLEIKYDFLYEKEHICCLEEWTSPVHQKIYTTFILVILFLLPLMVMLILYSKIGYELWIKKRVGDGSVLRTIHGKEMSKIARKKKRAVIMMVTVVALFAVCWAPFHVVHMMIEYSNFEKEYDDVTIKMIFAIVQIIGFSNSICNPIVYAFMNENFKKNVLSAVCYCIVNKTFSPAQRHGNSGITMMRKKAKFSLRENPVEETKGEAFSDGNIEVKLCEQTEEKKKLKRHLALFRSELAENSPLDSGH

Turning to `[Cl-].[Li+]` [LiCl, Lithium chloride, reference compound], in the series on Sprague-Dawley rats [1] (300 mg/kg, i.p., positive control, P<0.01 vs. vehicle group), the taste aversion effect entry is listed as “robust taste aversion effect”.

`CSCC[C@@H]1NC(=O)[C@@H](NC(=O)[C@H](CCCNC(=N)N)NC(=O)[C@H](CC(C)C)NC(=O)[C@H](CCSC)NC(=O)[C@H](CC(=O)O)NC(=O)[C@H](Cc2ccccc2)NC(=O)[C@@H](N)CC(=O)O)CSSC[C@@H](C(=O)N[C@@H](Cc2c[nH]c3ccccc23)C(=O)N[C@@H](CCC(N)=O)C(=O)N[C@H](C(=O)O)C(C)C)NC(=O)[C@@H]2CCCN2C(=O)[C@H](CCCNC(=N)N)NC(=O)[C@H](Cc2ccc(O)cc2)NC(=O)[C@H](C(C)C)NC(=O)[C@H](CCCNC(=N)N)NC(=O)CNC(=O)[C@H](CC(C)C)NC1=O` [MCH, Melanin-concentrating hormone]: in the series on Sprague-Dawley rats [2], the “feeding after intracerebroventricular injection” value is “induced rapid and robust feeding”.

As usually defined, the Tmax is the time from dosing to the highest level. In general, AUC(0-inf) refers to total exposure, with the tail of the curve extrapolated. Low readings indicate less exposure, high ones more exposure. A word on the half-life: it is the time in which the quantity being followed falls by half. A high value points to slow loss. Turning to `C[C@@H](CNCc1ccccc1)N1C[C@H](CCCNC(=N)N)N(CCc2cccc(F)c2)C1=S` [TPI 1361-17, N-(3-{(4S)-1-[(1S)-2-(benzylamino)-1-methylethyl]-3-[2-(3-fluorophenyl)ethyl]-2-thioxoimidazolidin-4-yl}propyl)guanidine], the “pA2 (Schild regression)” value on rat MCH1 receptor [3] (MCH dose response curves with increasing concentrations of antagonist) is on record as 9.43. Further, the “effect on basal Ca2+ level by itself” value on rat MCH1 receptor [3] (compound alone, no MCH) was “did not change the basal Ca^2+ level”. At rat MCH1 receptor [3] (r^2 = 0.975), this compound had a Schild regression slope of 1.085 ± 0.010. Also, the IC50 is 31.8 ± 8.66 nM on rat MCH1 receptor [4]; over 10 µM against hERG channel; over 1000 nM at Adenosine A1; over 1000 nM on Adenosine A2A; over 1000 nM at Adrenergic β1/β2; over 1000 nM on Dopamine D2s. In addition, the IC50 at Dopamine D1, on GPR103, on Histamine H1, on Muscarinic M2, at Muscarinic M3 and at Prostanoid EP4 was over 1000 nM throughout. Moreover, the IC50 at Opiate μ (OP3, MOP) was over 1000 nM; on Phorobol Ester it was over 1000 nM; on Rolipram, over 1000 nM; in [5] it was over 1000 nM; in series [6] it was over 1000 nM. The “displacement of the binding of [125I] MCH” value on rat MCH1 receptor [4] (rat MCH1 receptor membranes) is reported as “completely displaced”. At MCH2R, the “selectivity for MCH1 receptor compared to human MCH2 receptor” value is reported as “more than 1,000 fold”. The “selectivity for MCH1 receptor compared to neuropeptide Y2” value on NPY2R is reported as “more than 1,000 fold”. The “selectivity for MCH1 receptor compared to prolactin releasing peptide receptor” value on GPR10 was “more than 1,000 fold”. The “selectivity for MCH1 receptor compared to kappa opioid receptors” value at Opiate κ (KOR) is on record as “more than 1,000 fold”. On Orexin 1R, the “selectivity for MCH1 receptor compared to orexin 1R” value was “more than 1,000 fold”. In addition, the “activity in a hERG channel assay” value on hERG channel (result in words) is reported as “not show activity; also recorded: no activity was detected”. For the same compound, the Tmax in [7] was determined as 4.98 min. The AUC(0-inf) in series [7] (AUC0-∞ (mean value), intravenous, mean) came to 2440 ng·h/mL. The compound also had a half-life in series [7] (plasma elimination half-life (mean value), intravenous, mean) of 162 min. Further, the “ambulatory and non-ambulatory movements vs vehicle” value in the series on Sprague-Dawley rats [8] (five nmole i.c.v., monitored for 60 minutes) is given as “no significant differences”. Also, the “detectable changes in movement” value in the series on Sprague-Dawley rats [8] (five or one nmole i.c.v.) was “did not exhibit any detectable changes in movement”. The “aversive effect in taste aversion test” value in the series with Sprague-Dawley rats [1] (10 nmole, i.c.v., saccharin preference) is given as “did not result in any aversive effect”.

The record behind these values is PMC2633472 (European journal of pharmacology, 2008).
